The source made the active and inactive calls. No cut-off for these calls is given here.
Columns and labels:
[1] = molecular target: T1, Protein lin-28 homolog A (Mus musculus, UniProt Q8K3Y3); assay: (§1) Binding affinity to mouse N-terminal Halo-fused/biotin-labelled Lin28A expressed in Escherichia coli BL21(DE3) assessed as inhibition of protein interaction with pre-Let-7d microRNA measured after 1 hr by cat-ELCCA
T1 sequence (Q8K3Y3 whole entry): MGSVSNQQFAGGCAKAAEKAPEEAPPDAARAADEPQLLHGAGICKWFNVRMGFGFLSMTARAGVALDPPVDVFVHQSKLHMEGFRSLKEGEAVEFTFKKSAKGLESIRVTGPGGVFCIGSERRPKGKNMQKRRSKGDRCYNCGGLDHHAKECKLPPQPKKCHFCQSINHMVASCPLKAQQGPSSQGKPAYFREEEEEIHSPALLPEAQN
How it was run: (§2)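 Biotinylated HaloTag-mLin28A (10 μL of 200 nM in storage buffer) immobilized on streptavidin plates overnight at 4 °C. TCO-pre-let-7d (200 nM in binding buffer) added with compound, 5% DMSO final, 1 h at 25 °C. Then mTet-HRP (750 nM) click for 1 h at 25 °C, washes, chemiluminescent read. CRCs were eight points, 3.3–120 μM.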

[2] = molecular target: T2, Protein lin-28 homolog A (Mus musculus) (UniProt Q8K3Y3); assay: as §1; how it was run: as §2
T2 sequence (whole entry): T1 sequence (Q8K3Y3 whole entry)

[3] = molecular target: T2, Protein lin-28 homolog A (Mus musculus); assay: Binding affinity to mouse N-terminal Halo-fused/biotin-labelled Lin28A expressed in Escherichia coli BL21(DE3) at 18.7 to 75 uM by surface plasmon resonance analysis
How it was run: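 SPR on BioCap chip with biotinylated HaloTag-Lin28A immobilized at 2,300 RU. Running buffer: 50 mM Tris pH 7.6, 150 mM NaCl, 1 mM β-ME, 5% glycerol, 0.05% Tween-20, 1 mM ZnCl₂, 5% DMSO. Analytes at 75, 37.5, 18.7 μM, injected 50 μL at 50 μL/min; regeneration between cycles.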

[4] = Binding affinity to synthetic biotinylated pre-let-7d microRNA at 6.25 to 100 uM by surface plasmon resonance analysis
How it was run: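 SPR with biotinylated pre-let-7d immobilized at 2,300 RU on BioCap chip. Analytes at 100, 50, 25, 12.5, 6.25 μM, injected 30 μL at 30 μL/min; regeneration between cycles.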

[5] = molecular target: T2, Protein lin-28 homolog A (Mus musculus); assay: Binding affinity to mouse N-terminal Halo-fused/biotin-labelled Lin28A expressed in Escherichia coli BL21(DE3) assessed as inhibition of protein interaction with pre-Let-7d microRNA by electrophoretic mobility shift assay
[6] = molecular target: Eukaryotic translation initiation factor 4E/Eukaryotic translation initiation factor 4E-binding protein 1 (Homo sapiens) (UniProt P06730+Q13541); assay: Inhibition of eIF4E-4E-BP1 (unknown origin) interaction at 100 uM by cat-ELCCA; format: protein assay
Eukaryotic translation initiation factor 4E/Eukaryotic translation initiation factor 4E-binding protein 1 (Homo sapiens), sequence (P06730 2-217 limits assumed): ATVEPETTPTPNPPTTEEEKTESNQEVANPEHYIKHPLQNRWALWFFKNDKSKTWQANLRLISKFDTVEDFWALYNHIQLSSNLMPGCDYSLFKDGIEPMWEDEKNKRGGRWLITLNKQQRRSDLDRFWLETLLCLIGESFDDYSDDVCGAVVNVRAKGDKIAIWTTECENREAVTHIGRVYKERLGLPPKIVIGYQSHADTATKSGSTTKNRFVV
Eukaryotic translation initiation factor 4E/Eukaryotic translation initiation factor 4E-binding protein 1 (Homo sapiens), sequence (Q13541 2-118 partner limits assumed): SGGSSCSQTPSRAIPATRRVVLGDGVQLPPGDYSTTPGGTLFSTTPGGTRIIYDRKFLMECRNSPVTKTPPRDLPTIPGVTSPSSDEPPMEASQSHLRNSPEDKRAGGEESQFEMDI
How it was run: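 Counter-screen: eIF4E–4E-BP1 interaction read by cat-ELCCA with compound at 100 μM; assay setup cited to earlier work.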

[7] = molecular target: T2, Protein lin-28 homolog A (Mus musculus); assay: Binding affinity to mouse N-terminal Halo-fused/biotin-labelled Lin28A expressed in Escherichia coli BL21(DE3) assessed as inhibition of protein interaction with microRNA at 20 to 50 uM by electrophoretic mobility shift assay
[8] = molecular target: Endoribonuclease Dicer (Homo sapiens) (UniProt Q9UPY3); assay: Binding affinity to dicer (unknown origin) assessed as inhibition of dicer-meditated pre-let-7d microRNA maturation at 100 uM by electrophoretic mobility shift assay
Endoribonuclease Dicer (Homo sapiens), sequence (Q9UPY3 whole entry): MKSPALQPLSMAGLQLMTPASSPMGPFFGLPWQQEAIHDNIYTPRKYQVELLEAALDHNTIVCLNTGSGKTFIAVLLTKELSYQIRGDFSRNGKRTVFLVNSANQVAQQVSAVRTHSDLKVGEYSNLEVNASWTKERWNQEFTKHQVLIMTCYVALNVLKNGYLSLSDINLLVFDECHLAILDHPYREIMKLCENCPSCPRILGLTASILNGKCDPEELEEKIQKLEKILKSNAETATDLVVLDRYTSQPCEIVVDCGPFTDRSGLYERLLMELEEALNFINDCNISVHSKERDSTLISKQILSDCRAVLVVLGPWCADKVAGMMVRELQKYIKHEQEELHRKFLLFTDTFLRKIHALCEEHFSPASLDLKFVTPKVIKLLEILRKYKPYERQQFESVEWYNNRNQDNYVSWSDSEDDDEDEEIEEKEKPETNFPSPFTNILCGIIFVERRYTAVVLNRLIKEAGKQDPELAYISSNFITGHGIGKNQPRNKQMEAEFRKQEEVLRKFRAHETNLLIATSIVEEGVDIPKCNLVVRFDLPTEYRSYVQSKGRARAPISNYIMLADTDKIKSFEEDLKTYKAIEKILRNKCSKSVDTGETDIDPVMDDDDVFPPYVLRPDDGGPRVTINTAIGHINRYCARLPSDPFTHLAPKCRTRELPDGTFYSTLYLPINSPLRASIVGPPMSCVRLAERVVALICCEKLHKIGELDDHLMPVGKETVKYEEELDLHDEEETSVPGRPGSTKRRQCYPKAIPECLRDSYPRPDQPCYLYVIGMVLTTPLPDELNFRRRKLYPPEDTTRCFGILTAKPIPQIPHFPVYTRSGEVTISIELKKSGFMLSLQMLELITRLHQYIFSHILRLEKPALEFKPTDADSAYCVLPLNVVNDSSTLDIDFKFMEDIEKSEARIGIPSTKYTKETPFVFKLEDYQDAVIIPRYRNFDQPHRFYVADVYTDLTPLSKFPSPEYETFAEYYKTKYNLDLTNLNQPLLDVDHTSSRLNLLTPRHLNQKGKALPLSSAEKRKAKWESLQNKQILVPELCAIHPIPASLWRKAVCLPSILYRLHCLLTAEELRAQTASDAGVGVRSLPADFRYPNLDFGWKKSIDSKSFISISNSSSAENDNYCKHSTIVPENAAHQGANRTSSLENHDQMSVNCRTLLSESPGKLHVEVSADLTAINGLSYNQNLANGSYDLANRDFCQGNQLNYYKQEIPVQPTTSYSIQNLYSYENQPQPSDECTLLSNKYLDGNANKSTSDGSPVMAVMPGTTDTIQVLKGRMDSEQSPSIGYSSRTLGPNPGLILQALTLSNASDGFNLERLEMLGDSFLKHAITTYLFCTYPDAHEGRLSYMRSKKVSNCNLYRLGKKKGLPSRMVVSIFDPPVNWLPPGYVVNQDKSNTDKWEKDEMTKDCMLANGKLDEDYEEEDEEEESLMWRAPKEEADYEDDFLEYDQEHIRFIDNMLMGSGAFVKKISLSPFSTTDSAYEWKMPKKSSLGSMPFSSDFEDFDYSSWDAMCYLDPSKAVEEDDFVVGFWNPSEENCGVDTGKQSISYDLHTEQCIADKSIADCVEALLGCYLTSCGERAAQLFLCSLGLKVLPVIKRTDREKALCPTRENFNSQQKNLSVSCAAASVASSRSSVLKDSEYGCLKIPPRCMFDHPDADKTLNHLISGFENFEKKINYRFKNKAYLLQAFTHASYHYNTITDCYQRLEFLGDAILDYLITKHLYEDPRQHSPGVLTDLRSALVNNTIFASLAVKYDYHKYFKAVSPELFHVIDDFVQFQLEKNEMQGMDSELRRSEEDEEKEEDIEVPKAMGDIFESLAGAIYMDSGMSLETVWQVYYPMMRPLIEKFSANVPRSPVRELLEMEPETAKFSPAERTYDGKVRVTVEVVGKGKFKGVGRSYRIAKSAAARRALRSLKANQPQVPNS
How it was run: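 Dicer-mediated pre-let-7d maturation tested with compound at 100 μM; samples run with and without Dicer; procedure cited to earlier work.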

[9] = molecular target: T2, Protein lin-28 homolog A (Mus musculus); assay: Binding affinity to mouse N-terminal Halo-fused/biotin-labelled Lin28A expressed in Escherichia coli BL21(DE3) assessed as inhibition of protein interaction with pre-Let-7a microRNA at 20 to 50 uM by electrophoretic mobility shift assay
[10] = molecular target: T3, Protein lin-28 homolog B (Homo sapiens) (UniProt Q6ZN17); assay: Binding affinity to human N-terminal Halo-fused/biotin-labelled Lin28B expressed in Escherichia coli BL21(DE3) assessed as inhibition of protein interaction with pre-Let-7d microRNA measured after 1 hr by cat-ELCCA
T3 sequence (whole entry): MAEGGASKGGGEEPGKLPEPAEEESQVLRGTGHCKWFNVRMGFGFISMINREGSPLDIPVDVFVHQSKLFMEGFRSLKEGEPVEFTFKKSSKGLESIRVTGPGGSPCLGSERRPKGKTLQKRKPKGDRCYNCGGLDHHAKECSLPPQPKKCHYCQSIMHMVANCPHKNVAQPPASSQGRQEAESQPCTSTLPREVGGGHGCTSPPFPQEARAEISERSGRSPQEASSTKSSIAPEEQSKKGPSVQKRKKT
How it was run: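 Human Lin28B, cloned from A549 cDNA as a HaloTag fusion, expressed in E. coli (IPTG 500 μM, overnight 37 °C), Ni-NTA purified, biotinylated with Biotin-PEG7-HaloTag ligand (10 equiv, overnight 4 °C), immobilized on streptavidin plates. TCO-labelled pre-let-7d plus compound in Tris binding buffer with ZnCl₂ and β-mercaptoethanol, 5% DMSO final, 25 °C 1 h. Bound RNA detected by mTet-HRP click chemistry and chemiluminescence. IC50 from curves.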

Row | Compound | IC50 [1] [µM] | also measured
1 | O=S(=O)(Nc1ccccc1NS(=O)(=O)c1ccccc1)c1ccccc1 | 32.2 | 
2 | O=C(Nc1ccccc1NC(=O)c1ccccc1)c1ccccc1 |  | inhibition [2]: inactive
3 | CC(=O)Nc1ccc(S(=O)(=O)Nc2ccccc2NS(=O)(=O)c2ccc(NC(C)=O)cc2)cc1 | 62.5 | 
4 | COc1ccc(S(=O)(=O)Nc2ccccc2NS(=O)(=O)c2ccc(F)cc2)cc1 | 17.2 | 
5 | O=S(=O)(Nc1ccccc1NS(=O)(=O)c1cccc(Cl)c1)c1cccc(Cl)c1 | 5.7 | 
6 | Cc1ccc(S(=O)(=O)Nc2ccc(C)cc2NS(=O)(=O)c2ccc(F)cc2)cc1 | 11.7 | 
7 | O=S(=O)(Nc1ccccc1NS(=O)(=O)c1cccc(Br)c1)c1ccc(F)cc1 | 16.2 | 
8 | Cc1ccc(S(=O)(=O)Nc2ccc(F)cc2NS(=O)(=O)c2ccc(C)cc2)cc1 | 8.3 | Activity [3]: Active; Activity [4]: inactive; inhibition [5]: Active; inhibition [6]: inactive; inhibition [7]: Active; inhibition [8]: inactive; inhibition [9]: Active; inhibition [10]: Active
9 | Cc1ccc(S(=O)(=O)Nc2ccccc2NS(=O)(=O)c2ccc(C)c(Cl)c2)cc1Cl | 2.3 | 
10 | Cc1ccc(NS(=O)(=O)c2cccc(Cl)c2)c(NS(=O)(=O)c2cccc(Cl)c2)c1 | 4.3 | 
11 | O=S(=O)(Nc1cccc(NS(=O)(=O)c2ccccc2)c1)c1ccccc1 |  | inhibition [2]: inactive
12 | Cc1ccc(NS(=O)(=O)c2ccc(Cl)cc2)c(NS(=O)(=O)c2ccc(Cl)cc2)c1 | 28.4 | 
13 | O=S(=O)(Nc1ccccc1NS(=O)(=O)c1cccc(Cl)c1)c1ccc(F)cc1 | 10.8 | 
14 | O=S(=O)(Nc1ccccc1NS(=O)(=O)c1ccc(Cl)cc1)c1ccc(Cl)cc1 | 27.5 | 
15 | O=S(=O)(Nc1ccccc1NS(=O)(=O)c1ccc(Br)cc1)c1ccc(Br)cc1 | 17.5 | 
16 | Cc1ccc(S(=O)(=O)Nc2ccc(C)cc2NS(=O)(=O)c2cccc(C(F)(F)F)c2)cc1 | 10.4 | inhibition [5]: Active; inhibition [7]: Active; inhibition [8]: inactive; inhibition [9]: Active; inhibition [10]: Active
17 | O=S(=O)(c1ccccc1)N1CCN(S(=O)(=O)c2ccccc2)c2ccccc21 |  | inhibition [2]: inactive
18 | O=S(=O)(Nc1ccccc1NS(=O)(=O)c1ccc(F)cc1)c1ccccc1 | 13.9 | 
19 | Nc1ccccc1NS(=O)(=O)c1ccccc1 |  | inhibition [2]: inactive

Second part, led by results:

Row | IC50 [1] [µM] | Compound | also measured
20 | 28.8 | Cc1ccc(NS(=O)(=O)c2ccccc2)c(NS(=O)(=O)c2ccccc2)c1 | 
21 | 3.7 | Cc1ccc(S(=O)(=O)Nc2ccc(F)cc2NS(=O)(=O)c2ccc(C)c(Cl)c2)cc1Cl | 
22 | 28.3 | O=S(=O)(Nc1ccccc1NS(=O)(=O)c1ccc(F)cc1)c1ccc(F)cc1 | 
23 | 27.3 | O=S(=O)(Nc1ccccc1NS(=O)(=O)c1ccc(Cl)cc1)c1ccc(F)cc1 | 
24 | 16.2 | Cc1ccc(NS(=O)(=O)c2ccc(F)cc2)c(NS(=O)(=O)c2ccc(F)cc2)c1 | 
25 | 14.1 | Cc1ccc(S(=O)(=O)Nc2ccc(C)cc2NS(=O)(=O)c2ccc(C)cc2)cc1 | 
26 | 16.7 | COc1ccc(S(=O)(=O)Nc2ccccc2NS(=O)(=O)c2ccc(OC)cc2)cc1 | 

Source: ChEMBL document CHEMBL4145627, “Expansion of cat-ELCCA for the Discovery of Small Molecule Inhibitors of the Pre-let-7-Lin28 RNA-Protein Interaction” (ACS Med Chem Lett, 2018)
